This is a sample that favours compounds with a hit; in the whole collection about 1.6% have one here.
PG9 Ab binder = binders of HIV-1 gp120 antibody PG9, primary screen, biochemical, TR-FRET; 360,000 compounds, 0.43% hits; HIV-1 gp120 / PG9 antibody interaction; TR-FRET gp120-PG9 antibody binding; inhibition, % at 6.7 µM; in the data active = inhibition above about 8.5%
Rev-erbA mod = modulators of Rev-erb alpha DNA binding, primary screen, biochemical, FITC-DNA, fluorescence polarization, uHTS; Nuclear receptor subfamily 1 group D member 1 (Homo sapiens), P20393; Rev-erbα–FITC-DNA binding, 90 min; activity, % at 10 µM; 370,000 compounds, 0.79% hits; AID 1259318, 2017;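 active = activity above about 14%, limit read from the data; passing the limit was not always enough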;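 note: 0% = DMSO wells with 35 nM protein and 100% = DMSO wells with 750 nM protein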
NR2E3 ag-1 = NR2E3 agonists in two-hybrid cells, primary screen, cell-based, luminescence, CHO-S, Gal4-NCOR/VP16-NR2E3; 360,000 compounds, 0.35% hits; Photoreceptor-specific nuclear receptor (Homo sapiens), Q9Y5X4; luciferase; AID 602229, 2012; inhibition of corepressor binding, % at 3.98 µM;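 active = inhibition above the mean of all tested compounds plus 3 SD, cut at about 70% in these data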;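 note: 0% = DMSO with NR2E3 transfected cells and 100% = cells lacking NR2E3 construct; higher means lower luciferase signal from less NR2E3 corepressor binding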
Target sequence (Q9Y5X4 whole entry, looked up, the tested form may be a part): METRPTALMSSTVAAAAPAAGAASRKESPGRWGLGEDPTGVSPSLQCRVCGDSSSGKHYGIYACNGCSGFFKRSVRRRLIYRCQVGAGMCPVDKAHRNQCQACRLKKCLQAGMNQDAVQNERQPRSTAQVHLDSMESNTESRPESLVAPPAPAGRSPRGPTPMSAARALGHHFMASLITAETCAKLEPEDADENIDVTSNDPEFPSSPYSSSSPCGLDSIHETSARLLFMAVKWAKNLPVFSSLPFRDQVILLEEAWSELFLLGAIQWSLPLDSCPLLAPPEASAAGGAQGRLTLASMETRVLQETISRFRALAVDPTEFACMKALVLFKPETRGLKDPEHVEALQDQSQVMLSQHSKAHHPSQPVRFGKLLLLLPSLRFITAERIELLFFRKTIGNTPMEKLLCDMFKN
PKA-R2B activ = activators of PKA-R2B holoenzyme, primary screen, biochemical, fluorescence polarization, Cy5-IP20, human; cAMP-dependent protein kinase catalytic subunit beta (Homo sapiens) + cAMP-dependent …; PKA-R2B holoenzyme dissociation; R2B truncated from residue 108, S112A mutant; 0% DMSO only, 100% 113 µM cGMP; activation, % at 11.4 µM; 340,000 compounds, 0.079% hits; AID 504700, 2011;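 active = activation above a cutoff set at the mean over all compounds plus 3 SD, cut at about 18% in these data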;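 note: higher means more holoenzyme dissociation and a rise in polarization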
NR2E3 ag-2 = inhibitors of NR2E3-RetCOR corepressor binding, primary screen, NR2E3 agonist project, biochemical, TR-FRET, GST-NR2E3, biotin-RetCOR; 320,000 compounds, 0.12% hits; inhibition of corepressor binding, % at 4.78 µM; 1536-well;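 active = percent inhibition above the cutoff of mean plus 3 SD of all tested compounds, set per screening campaign, cut at about 20% in these data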;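 note: 0% = DMSO wells and 100% = biotin wells as full block of FRET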
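Material: NR2E3–RetCOR corepressor complex / Amount: 1.35 nM GST-NR2E3 / Medium: Tris pH 7.5 / Compound: single nominal compound dose of 4.8 µM / Incubation: 5 h at 4 °C / Technique: TR-FRET, Eu(K)-anti-GST donor, streptavidin-D2 acceptor, ex 340, em 617/671 nm / Read-out basis: percent loss of FRET ratio relative to control wells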
PKA-R1A activ = activators of PKA-R1A holoenzyme, primary screen, biochemical, fluorescence polarization, Cy5-IP20, bovine R1A, mouse PKAc; activation, % at 11.4 µM; cAMP-dependent protein kinase type I-alpha regulatory subunit (Bos taurus) + …; 340,000 compounds, 0.083% hits; PKA-R1A dissociation; scaled: DMSO 0%, 113 µM cGMP 100%;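 active = percent activation above the mean of all tested compounds plus 3 SD, cut at about 19% in these data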;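 note: higher means more PKAc released from R1A so a rise in polarization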
NR1D1 mod conf = modulators of Rev-erb alpha DNA binding, confirmation, biochemical, FITC-DNA, fluorescence polarization, single point; activation, % at 25 µM; 90 min; 3,000 compounds, 61% hits; shares compounds with Rev-erbA mod;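 active = activation at or above a set limit, or at least 3 SD above the negative control mean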;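 note: 0% = 35 nM protein with DMSO and 100% = 750 nM protein high control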
RORg DNA counter = modulation of RORgamma DNA binding, dose response, counter-screen for Rev-erb alpha modulator project, biochemical, fluorescence polarization, FITC-DNA | 910 compounds, 8% hits | purified RORgamma protein-FITC-DNA binding | IC50, µM | shares compounds with Rev-erbA mod;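 active = Compounds whose fitted half-maximal concentration for disrupting protein-DNA binding is below 10 micromolar; the record names Rev-erb in its text, so the target is in doubt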
* hit, by the source's call; / = no result given.

SMILES | PG9 Ab binder | Rev-erbA mod | NR2E3 ag-1 | PKA-R2B activ | NR2E3 ag-2 | PKA-R1A activ | NR1D1 mod conf | others
O=C(NCCc1ccccc1)OCc1cn(Cc2ccccc2C(F)(F)F)nn1 | / | 0 | / | / | / | / | /
CCC(C)(C)NC(=O)CN(Cc1ccc2c(c1)OCO2)C(=O)CCC(=O)Nc1ccccn1 | 0 | 27* | -25 | -9 | 4 | 6 | 5
COc1ccc(N2CCN(CC(=O)Nc3ncc(C)s3)CC2)cc1 | 0 | -3 | -12 | 7 | 3 | 1 | /
Cc1nc(N2CCN(c3ccccc3)CC2)nc2c1C(=O)CCC2 | 3 | -2 | -9 | 0 | 0 | -10 | /
COC(=O)c1sc(C(F)(F)F)c(-c2ccccc2)c1S(=O)(=O)N1CCCC1 | 0 | 24* | -38 | 1 | -1 | -8 | 27*
Cc1ccc(C)c(OCc2nnc(NC(=O)c3ccc4c(c3)OCO4)s2)c1 | 1 | 30* | 21 | -3 | -3 | -4 | 10
Cn1nnnc1SCC1=C(C(=O)O)N2C(=O)[C@H](NC(=O)C(OC=O)c3ccccc3)C2SC1 (some centres not stated) | / | -7 | / | / | / | / | /
O=C(OCc1cc2ccccc2[nH]c1=O)c1cccs1 | 1 | 27* | -1 | -8 | -1 | -3 | 24*
O=c1c2ccccc2sn1-c1ccc(F)cc1 | 1 | -12 | 41 | -8 | 2 | -14 | /
Cc1nc(SCc2nc3ccccc3[nH]2)c2oc3cc(Br)ccc3c2n1 | 1 | 46* | 4 | 3 | / | -3 | 53* | RORg DNA counter=>40
C[C@H]1[C@@H](NC(=O)Cc2ccsc2)CC[C@@]23CCCN2C(=O)CCC[C@@H]13 | / | 2 | / | / | / | / | /
Clc1cccc(Cc2c(-c3cccc(Cl)c3)nc3ccc(Br)cn23)c1 | 6 | 26* | 15 | / | / | / | 19*
COC(=O)[C@H]1C[C@@]2(n3ccc4ccccc43)c3ccccc3N(S(=O)(=O)c3ccccc3)[C@H]2N1 | / | 1 | / | / | / | / | /
O=C(N[C@H](C(=O)N1CCC[C@H]1C(=O)NCCc1ccccc1Cl)c1ccccc1)c1cccs1 | 2 | 0 | / | / | / | / | /
CCCc1nc(SCC(=O)Nc2cc(C)on2)c2ccccc2n1 | 1 | 4 | 22 | 0 | 1 | -1 | /
CC(=O)c1ccc(N2CCN(C(=S)Nc3ccc(Oc4ccccc4)cc3)CC2)cc1 | 1 | -5 | 37 | -7 | -4 | 8 | /
CN(C)C(=O)NCCCC#Cc1ccccc1 | / | 8 | / | / | / | / | /
COc1ccccc1NC(=O)CSc1nc(N)c(C#N)cc1C#N | -1 | 73* | -14 | / | -1 | / | 65* | RORg DNA counter=>40
COc1ccc(C(=O)N2CCCC(CCC(=O)NCc3ccc(F)c(F)c3)C2)o1 (configuration not stated) | -4 | 15* | -25 | 8 | 3 | -1 | -2
CC(C)Cn1c(N)c(C(=O)COC(=O)c2cc(C(F)(F)F)nc3c(C(F)(F)F)cccc23)c(=O)n(C)c1=O | 0 | 46* | / | / | 9 | / | 21*
O=C(Nc1ccc(Br)cc1)OCCN1CCCC12CCC(c1ccccc1)CC2 (configuration not stated) | / | 4 | / | / | / | / | /
COc1ccc(C2CC(c3ccc(Cl)c(Cl)c3)Nc3nc(N)nn32)cc1 (configuration not stated) | 0 | 31* | -31 | 3 | 0 | -2 | 17*
CCOC(=O)c1c(NC(=O)CSc2nc3ccccc3c(=O)n2-c2ccccc2)sc(C(C)=O)c1C | 1 | 140* | -7 | -12 | 4 | 6 | 15
O=C(CCc1ccccc1-c1ccccc1CCNC(=O)COCc1ccccc1)NCc1ccccc1 | / | 0 | / | / | / | / | /
COc1ccc(-c2cn3c(C)c(C(=O)Nc4ccncc4)sc3n2)cc1 | -2 | -1 | 15 | -4 | -5 | -4 | /
SMILES | PG9 Ab binder | Rev-erbA mod | NR2E3 ag-1 | PKA-R2B activ | NR2E3 ag-2 | PKA-R1A activ | NR1D1 mod conf | others
CC(=O)c1ccc(NC(=O)NC2CCCCN(Cc3cccc(Cl)c3)C2=O)cc1 (configuration not stated) | / | 4 | / | / | / | / | /
CCOC(=O)CCSc1nc(-c2ccc3c(c2)OCO3)cc(C(F)(F)F)c1C#N | -2 | 21* | 1 | -4 | -2 | -14 | 15
CC(C)OC(=O)CSc1nc2cc3c(cc2cc1C#N)OCO3 | -2 | 49* | -21 | -5 | -1 | 0 | 9
COc1nc(-c2ccc(Cl)cc2)ccc1-c1noc(-c2ccco2)n1 | 0 | 31* | -22 | 0 | 5 | 2 | 1
CCc1ccc(NC(=O)c2sc3nc(C)nc(N4CCN(c5ccccn5)CC4)c3c2C)cc1 | 0 | 28* | -30 | 1 | 4 | 13 | 21*
O=[N+]([O-])c1ccc(-c2nc(-c3cccs3)c(-c3cccs3)[nH]2)cc1 | 0 | 24* | 1 | -10 | 0 | -15 | 33* | RORg DNA counter=>40
O=C(CN1C(=O)C2CCCCN2C(=O)c2ccccc21)N1CCCC1 (configuration not stated) | / | -5 | / | / | / | / | /
Cc1ccc(C)c2sc(NC(=O)C3CC3)nc12 | -1 | 0 | -26 | 2 | 0 | -9 | /
O=c1[nH]c(/C=C/c2ccccc2F)nc2ccccc12 | 1 | -10 | -139 | -7 | / | -9 | /
O=C(Cn1c2ccccc2c(=O)c2ccccc21)Nc1cccc(F)c1 | 1 | 28* | -1 | -2 | 0 | -1 | 16
COc1cc(C(=O)NCc2ccc(-c3nc4ccccc4o3)cc2)cc(OC)c1OC | 11* | 26* | -5 | -4 | 2 | -3 | 11
COc1ccc(CN2CCC(CNC(=O)Nc3ccc(C)c(F)c3)CC2)cc1 | / | -1 | / | / | / | / | /
Cc1nc(CCNS(=O)(=O)c2cccnc2)cs1 | -2 | 5 | -11 | -5 | -1 | 1 | /
